According to ChEMBL document CHEMBL1121603, “Structure-activity relationships of antibacterial 6,7- and 7,8-disubstituted 1-alkyl-1,4-dihydro-4-oxoquinoline-3-carboxylic acids” (1980):
Converted amounts (≈) assume the structure as drawn.

What was measured:
Type in all cases: functional
Escherichia coli = assay: In vitro for antibacterial activity against Gram-negative Escherichia coli […] JC-2.
How it was run: (§1)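 MIC in µg/mL, determined by a standard twofold serial dilution method on agar media.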

Staphylococcus aureus = assay: In vitro antibacterial activity against Gram-positive, Staphylococcus aureus 209 P; how it was run: as §1
Pseudomonas aeruginosa = assay: In vitro antibacterial activity against Gram-negative Pseudomonas aeruginosa V-1.; how it was run: as §1

CCn1cc(C(=O)O)c(=O)c2cc(Br)c(N3CCN(C)CC3)cc21
MIC (Escherichia coli): 0.39 µg/mL (≈ 0.989 µM)
MIC (Staphylococcus aureus): 1.56 µg/mL (≈ 3.96 µM)
MIC (Pseudomonas aeruginosa): 100 µg/mL (≈ 254 µM)

CCn1cc(C(=O)O)c(=O)c2ccc(N3CCNCC3)cc21
MIC (Escherichia coli): 0.78 µg/mL (≈ 2.59 µM)
MIC (Staphylococcus aureus): 12.5 µg/mL (≈ 41.5 µM)
MIC (Pseudomonas aeruginosa): 3.13 µg/mL (≈ 10.4 µM)

CCn1cc(C(=O)O)c(=O)c2cc(F)c(N3CCN(Cc4ccc(N)cc4)CC3)cc21
MIC (Pseudomonas aeruginosa): 12.5 µg/mL (≈ 29.4 µM)

CCn1cc(C(=O)O)c(=O)c2cc(F)c(N3CCN(CCO)CC3)cc21
MIC (Escherichia coli): 0.1 µg/mL (≈ 0.275 µM)
MIC (Staphylococcus aureus): 0.78 µg/mL (≈ 2.15 µM)
MIC (Pseudomonas aeruginosa): 6.25 µg/mL (≈ 17.2 µM)

CCn1cc(C(=O)O)c(=O)c2cc([N+](=O)[O-])c(N3CCNCC3)cc21
MIC (Escherichia coli): 0.78 µg/mL (≈ 2.25 µM)
MIC (Staphylococcus aureus): 25 µg/mL (≈ 72.2 µM)
MIC (Pseudomonas aeruginosa): 12.5 µg/mL (≈ 36.1 µM)

CCn1ccc(=O)c2cc(F)c(N3CCNCC3)cc21
MIC (Escherichia coli): > 100 µg/mL
MIC (Staphylococcus aureus): > 100 µg/mL
MIC (Pseudomonas aeruginosa): > 100 µg/mL

Cl.Cn1cc(C(=O)O)c(=O)c2cc(F)c(N3CCNCC3)cc21
MIC (Escherichia coli): 0.39 µg/mL
MIC (Staphylococcus aureus): 6.25 µg/mL
MIC (Pseudomonas aeruginosa): 1.56 µg/mL

CCn1cc(C(=O)O)c(=O)c2cc(F)c(N3CCN(C(=O)c4ccccc4)CC3)cc21
MIC (Escherichia coli): 3.13 µg/mL (≈ 7.39 µM)
MIC (Staphylococcus aureus): 1.56 µg/mL (≈ 3.68 µM)
MIC (Pseudomonas aeruginosa): 25 µg/mL (≈ 59 µM)

CCn1cc(C(=O)O)c(=O)c2ccc(N3CCNCC3)c(F)c21.Cl
MIC (Escherichia coli): 0.78 µg/mL
MIC (Staphylococcus aureus): 12.5 µg/mL
MIC (Pseudomonas aeruginosa): 1.56 µg/mL

Cl.O=C(O)c1cn(CCO)c2cc(N3CCNCC3)c(F)cc2c1=O
MIC (Escherichia coli): 0.39 µg/mL
MIC (Staphylococcus aureus): 1.56 µg/mL
MIC (Pseudomonas aeruginosa): 3.13 µg/mL

CCN1CCN(c2cc3c(cc2F)c(=O)c(C(=O)O)cn3CC)CC1
MIC (Escherichia coli): 0.1 µg/mL (≈ 0.288 µM)
MIC (Pseudomonas aeruginosa): 3.13 µg/mL (≈ 9.01 µM)

CCn1cc(C(=O)OC)c(=O)c2cc(F)c(N3CCNCC3)cc21
MIC (Escherichia coli): 12.5 µg/mL (≈ 37.5 µM)
MIC (Staphylococcus aureus): 100 µg/mL (≈ 300 µM)
MIC (Pseudomonas aeruginosa): 50 µg/mL (≈ 150 µM)

C=CCn1cc(C(=O)O)c(=O)c2cc(F)c(N3CCNCC3)cc21.Cl
MIC (Escherichia coli): 0.2 µg/mL
MIC (Staphylococcus aureus): 3.13 µg/mL
MIC (Pseudomonas aeruginosa): 1.56 µg/mL

CN1CCN(c2cc3c(cc2F)c(=O)c(C(=O)O)cn3CCF)CC1
MIC (Escherichia coli): 0.1 µg/mL (≈ 0.285 µM)
MIC (Staphylococcus aureus): 0.39 µg/mL (≈ 1.11 µM)
MIC (Pseudomonas aeruginosa): 3.13 µg/mL (≈ 8.91 µM)

CCn1cc(C(=O)O)c(=O)c2cc(F)c(N3CCC(C(N)=O)CC3)cc21
MIC (Escherichia coli): 1.56 µg/mL (≈ 4.32 µM)
MIC (Staphylococcus aureus): 1.56 µg/mL (≈ 4.32 µM)
MIC (Pseudomonas aeruginosa): 100 µg/mL (≈ 277 µM)

CCn1cc(C(=O)O)c(=O)c2cc(C)c(N3CCNCC3)cc21.Cl
MIC (Escherichia coli): 0.39 µg/mL
MIC (Staphylococcus aureus): 3.13 µg/mL
MIC (Pseudomonas aeruginosa): 6.25 µg/mL

CCn1cc(C(=O)O)c(=O)c2cc(F)c(N3CCCCC3)cc21
MIC (Escherichia coli): 1.56 µg/mL (≈ 4.9 µM)
MIC (Staphylococcus aureus): 0.78 µg/mL (≈ 2.45 µM)
MIC (Pseudomonas aeruginosa): 50 µg/mL (≈ 157 µM)

C=Cn1cc(C(=O)O)c(=O)c2cc(F)c(N3CCNCC3)cc21
MIC (Escherichia coli): 0.1 µg/mL (≈ 0.315 µM)
MIC (Staphylococcus aureus): 3.13 µg/mL (≈ 9.86 µM)
MIC (Pseudomonas aeruginosa): 0.39 µg/mL (≈ 1.23 µM)

CCn1cc(C(=O)O)c(=O)c2cnc(N3CCNCC3)nc21 [PIPEMIDIC ACID]
MIC (Escherichia coli): 1.56 µg/mL (≈ 5.14 µM)
MIC (Staphylococcus aureus): 25 µg/mL (≈ 82.4 µM)
MIC (Pseudomonas aeruginosa): 12.5 µg/mL (≈ 41.2 µM)

CCn1cc(C(=O)O)c(=O)c2cc(F)c(N3CCN(C)CC3)cc21 [PEFLOXACIN]
MIC (Escherichia coli): 0.1 µg/mL (≈ 0.3 µM)
MIC (Staphylococcus aureus): 0.39 µg/mL (≈ 1.17 µM)

CCn1cc(C(=O)O)c(=O)c2cc(F)c(N3CCCC3)cc21
MIC (Escherichia coli): 0.39 µg/mL (≈ 1.28 µM)
MIC (Staphylococcus aureus): 0.2 µg/mL (≈ 0.657 µM)
MIC (Pseudomonas aeruginosa): 12.5 µg/mL (≈ 41.1 µM)

CCCn1cc(C(=O)O)c(=O)c2cc(F)c(N3CCNCC3)cc21.Cl
MIC (Escherichia coli): 0.2 µg/mL
MIC (Staphylococcus aureus): 1.56 µg/mL
MIC (Pseudomonas aeruginosa): 3.13 µg/mL

CCn1cc(C(=O)O)c(=O)c2cc3c(cc21)OCO3 [OXOLINIC ACID]
MIC (Escherichia coli): 0.1 µg/mL (≈ 0.383 µM)
MIC (Staphylococcus aureus): 3.13 µg/mL (≈ 12 µM)
MIC (Pseudomonas aeruginosa): 25 µg/mL (≈ 95.7 µM)

CCn1cc(C(=O)O)c(=O)c2cc(F)c(N)cc21 [7-AMINO-FLUOROQUINONE]
MIC (Escherichia coli): 3.13 µg/mL (≈ 12.5 µM)
MIC (Staphylococcus aureus): > 100 µg/mL
MIC (Pseudomonas aeruginosa): > 100 µg/mL

CCn1cc(C(=O)O)c(=O)c2cc(Cl)c(N3CCN(C)CC3)cc21
MIC (Escherichia coli): 0.78 µg/mL (≈ 2.23 µM)
MIC (Staphylococcus aureus): 1.56 µg/mL (≈ 4.46 µM)
MIC (Pseudomonas aeruginosa): 25 µg/mL (≈ 71.5 µM)

CCn1cc(C(=O)O)c(=O)c2cc(F)c(N3CCOCC3)cc21
MIC (Escherichia coli): 0.2 µg/mL (≈ 0.624 µM)
MIC (Staphylococcus aureus): 0.78 µg/mL (≈ 2.44 µM)
MIC (Pseudomonas aeruginosa): 12.5 µg/mL (≈ 39 µM)
